High-throughput results deposited in PubChem BioAssay by several laboratories.
procasp7 counter – counter-screen for procaspase-3 activators: activators of human procaspase-7. activation, % at 8.5 µM. 0.093% of 330,000 active. AID 463210. recombinant procaspase-7, Ac-DEVD-pNA absorbance 405 nm; D23A/D198A/D206A triple mutant, cannot self-cleave; scale: DMSO 0, 5 µM enzyme 100;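 active means percent activation above the screen-wide mean plus 3 SD, cut at about 25% in these data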
Target sequence (P55210 whole entry D23A/D198A/D206A): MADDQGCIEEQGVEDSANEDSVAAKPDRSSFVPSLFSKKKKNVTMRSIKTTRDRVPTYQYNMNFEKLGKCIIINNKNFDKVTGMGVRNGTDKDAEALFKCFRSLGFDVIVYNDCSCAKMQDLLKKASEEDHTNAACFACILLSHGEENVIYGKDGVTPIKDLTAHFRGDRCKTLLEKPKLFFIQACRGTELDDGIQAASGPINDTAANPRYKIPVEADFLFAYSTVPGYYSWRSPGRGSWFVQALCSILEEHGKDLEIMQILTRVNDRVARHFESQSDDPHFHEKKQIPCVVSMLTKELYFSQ
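buffer or medium = Zinc-free HEPES/NaCl buffer, pH 7.4 | material = Procaspase-7 triple mutant (PC-7 D3A) | input = 2 µM procaspase-7 mutant as dispensed | signal = Epi-absorbance of released pNA at 405 nm, two timepoints | timing = 1 h preincubation, 2 h reaction | replicates = singlicate compound testing | evaluation = % activation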
procasp3 activ – procaspase-3 (human) activation | 0.11% of 330,000 active | P42574 | recombinant procaspase-3 D3A, Ac-DEVD-pNA absorbance 405 nm | activation, % at 8.5 µM;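 active means activation above the mean of all tested compounds plus 3 SD, cut at about 21% in these data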;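 further: 0% = DMSO alone and 100% = DMSO wells spiked with extra 5 µM PC-3 D3A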
Target sequence (P42574 whole entry D9A/D28A/D175A): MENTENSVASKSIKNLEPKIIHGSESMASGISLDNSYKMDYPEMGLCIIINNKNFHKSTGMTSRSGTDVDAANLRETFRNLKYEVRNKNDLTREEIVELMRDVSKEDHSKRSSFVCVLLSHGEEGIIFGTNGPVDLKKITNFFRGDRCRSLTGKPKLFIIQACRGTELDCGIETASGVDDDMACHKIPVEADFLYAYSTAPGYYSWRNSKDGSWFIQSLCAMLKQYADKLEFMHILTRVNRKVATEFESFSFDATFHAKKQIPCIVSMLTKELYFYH
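Technique: 405 nm absorbance of p-nitroaniline, reads at 0 and 120 min; Test system: Procaspase-3 D3A mutant; Incubation: 1 h enzyme-compound preincubation, then 2 h substrate reaction, 25 °C; Repeats: singlicate, each compound tested once; Benchmarks: low control DMSO wells, high control DMSO plus 5 µM PC-3 D3A.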
bovine MsrA act – bovine methionine sulfoxide reductase A activation | activation, % at 10.6 µM | 0.3% of 360,000 active | purified bovine MsrA, absorbance read-out | AID 602163; in the data active means activation above about 7.5%;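 further: 0% = vehicle and 100% = reference activator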
A1 inh – inhibitors of the anti-apoptotic protein A1, read as caspase activation; 0.066% of 330,000 active; caspase activation, % (test concentration not listed); MEF A1-2A-BIM cells, Caspase-Glo 3/7 luminescence, 3 h; percent of clofoctol response, vehicle zero;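 active means over half of replicate activation scores above 10%, or exactly half above 10 with the replicate mean above 10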
MsrA inhibitor – bovine MsrA inhibition. purified bovine MsrA, absorbance read-out. inhibition, % at 15.5 µM. 0.75% of 360,000 active. AID 651718; in the data active means inhibition above about 4.5%;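 further: 0% = vehicle wells with enzyme and 100% = reference inhibitor wells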
* hit, by the source's call; . = no result shown. This is a sample that favours compounds with a hit; in the whole collection about 1.2% have one here.

SMILES	procasp7 counter	procasp3 activ	bovine MsrA act	A1 inh	MsrA inhibitor
CC(/C=N/NC(=O)c1ccncc1)=C\c1ccccc1	9.1	-0.6	-8.1	-0.8	5.2*
COCC#Cc1cnc2c(c1)C(=O)N([C@@H](C)CO)C[C@H](C)[C@H](CN(C)C(=O)c1ccc3c(c1)OCO3)O2	.	.	.	.	-0.2
CN(C)c1ccc(CN(C(=O)COc2ccc(F)cc2)C2CCS(=O)(=O)C2)cc1 (configuration not stated)	-5.2	3.2	8.2*	1.2	.
CCOC(=O)CCS(=O)(=O)c1nc(-c2ccccc2)cc(C(F)(F)F)n1	2.1	1.5	-8.1	9.7*	.
O=C(CS(=O)c1ccc(C(F)(F)F)cc1[N+](=O)[O-])Oc1ccccc1 (configuration not stated)	-5.8	-5.9	0.8	9.2*	0.8
CCOC(=O)c1c2ccc(OCC(=O)N/N=C/c3ccc(C)cc3)cc2n2ccccc12	10.8	-4.1	-1.8	34.8*	0.8
CCCCNc1cccc2c1S(=O)(=O)N[C@H](CC(C)C)CO2	.	.	.	.	1.9
CCOc1ccc(-c2nnc(-c3cccs3)o2)cc1	5.1	7.7	-0.8	-8.0	0.0
CCc1cc2c3c(c(=O)oc2cc1OC(C)C(=O)O)CCCC3 (configuration not stated)	3.4	5.4	-8.8	0.2	3.7
CN(c1ccc(OCC(=O)OCC(=O)NC2CCCC2)cc1)S(=O)(=O)c1ccc2ccccc2c1	13.2	-7.7	-2.0	-0.1	-0.9
CCOC(=O)c1nnn(-c2nonc2N)c1CSc1ccccn1	-3.6	10.6	8.0*	-0.1	-0.9
CCNC(=O)O/N=C(\C)c1sc(-c2ccc(Cl)cc2)nc1C	2.3	5.0	-4.4	-13.9	4.6*
CC(C)CCOc1ccc(/C=N/N2C(=O)CSC2=S)cc1	-9.4	8.1	1.7	0.6	-0.2
CC(C)(C)c1ccc(C#C[C@@H]2C=C[C@H]3OC(=O)CC/C=C/CCC(=O)OC[C@H]3O2)cc1	.	.	.	.	-0.3
O=c1[nH]c(-[n+]2ccc3ccccc3c2)c(/C=N/N=C(\[O-])c2ccccc2)s1	-8.9	-9.6	-3.2	0.1	2.6
COc1ccc(/C=N/Nc2ccccn2)cc1OC	-3.4	6.5	-4.8	-0.9	4.6*
Cc1noc(C)c1CSCC(=O)N(C)CC(=O)Nc1ccc(Cl)c(Cl)c1	-3.0	-2.0	-3.0	9.7*	-1.3
O=C(Oc1ccc2c(-c3ccccc3)cc(=O)oc2c1)C1CCCCC1	0.3	-7.8	-5.5	-0.6	18.6*
CN(C)c1ccc(C2N3CC4(C)CN2CC(C)(C3)C4O)cc1 (configuration not stated)	9.0	4.1	-9.5	0.5	5.5*
O=[N+]([O-])c1ccc(N/N=C2\CC3CC=CC23)cc1 (configuration not stated)	-5.0	0.8	-14.3	0.3	1.4
COc1ccc(/C=N/NC(=O)c2cc(C3CC3)[nH]n2)cc1OC	10.4	3.0	-2.8	0.6	1.7
CCCCc1c(-c2ccccc2OC)ncn1C(C)c1ccccc1 (configuration not stated)	.	.	.	.	-0.6
COc1ccc2oc(=O)c(C(=O)NCc3ccc4c(c3)OCO4)cc2c1	-0.5	-6.5	-2.8	0.1	0.5
Nc1[nH]c(C(=O)c2ccccc2)c(-c2cccc3ccccc23)c1C(=O)NC1CCCCC1	.	.	.	.	-0.4
CCN(CC)c1nc(N)c2c(N)nc3c(c2c1C#N)CC(c1ccccc1)O3 (configuration not stated)	-5.4	-6.8	-1.5	-0.3	6.3*
SMILES	procasp7 counter	procasp3 activ	bovine MsrA act	A1 inh	MsrA inhibitor
Cc1ccc(/C=C2\SC(N3CCCC3)=NC2=O)cc1	17.9	-3.5	.	-0.4	4.6*
COC(=O)CC/C(O)=C1\C(=O)CC(C)(C)CC1=Nc1ccccc1OC	10.8	-0.8	-1.4	0.6	1.1
COc1ccc(/C=N/NC(=O)c2cc(-c3ccccc3)nc3ccccc23)cc1O	4.2	6.4	-4.1	-0.2	1.7
CC(C)(C)C1=CC(=O)C(=O)C(C(C)(C)C)=C1	-5.5	-3.0	-2.0	30.9*	.
CCOc1ccc(Nc2cc(C)nc3nc(C)nn23)cc1	7.4	12.7	-4.5	5.2*	1.1
O=C(NC1CCCC1)c1cccc2c1C(=O)c1ccc(/C=C/c3ccccc3)cc1S2(=O)=O	-9.8	7.5	-10.8	40.2*	1.0
COc1ccc(C(C)=O)cc1CN1C(=O)NC2(CCCCC2)C1=O	4.9	-4.5	-5.1	-0.1	-0.8
COc1ccc(/C=C/C(=O)Nc2cccc(S(=O)(=O)NC3=NCCCCC3)c2)c(OC)c1	1.1	6.0	-4.9	0.7	1.7
Cc1c(C(=O)N/N=C/c2ccc(O)c(Br)c2)sc(N)c1C#N	-17.6	-9.5	-5.1	-0.5	4.3
CCOc1ccccc1OCCC(=O)N1CCN(S(=O)(=O)c2ccccc2[N+](=O)[O-])CC1	7.9	-10.3	-9.1	21.0*	0.7
Cc1c(C=O)c(C=O)c(C)n1Cc1ccccc1	-4.3	4.0	-1.1	9.3*	1.7
COc1cc([N+](=O)[O-])c(OC)cc1Nc1ccccc1C(=O)O	.	.	.	.	0.5
CCOC(=O)C1=C(COC(=O)c2ccc([N+](=O)[O-])s2)NC(=O)NC1C (configuration not stated)	-3.5	4.6	19.1*	-0.1	3.4
N#CCOC(=O)/C=C/c1ccc2c(c1)OCO2	12.8	3.0	-6.0	-1.2	7.0*
CCCCN(C(=O)c1cc(Cl)nc2ccccc12)c1c(N)n(CCC)c(=O)[nH]c1=O	.	.	-9.3	.	0.7
CCOc1ccc(NC(=O)c2ccc3[nH]c(=O)c(=O)[nH]c3c2)cc1	3.4	7.2	-3.1	1.3	4.6*
CC(C)C[C@H]1CN([C@@H](Cc2ccccc2)CN2CCC[C@H]2CN2C(=O)C(=O)NC[C@@H]2Cc2ccccc2)C(=O)C(=O)N1CC1CCCCCC1	.	.	.	.	0.4
CN(C)CCN(C(=O)/C=C/c1cccs1)c1nc2c(F)cc(F)cc2s1	13.7	-8.0	-1.6	17.3*	2.0
CC(C)c1cccc(-c2ccc3c(c2)S(=O)(=O)c2cccc(C(=O)NC4CCCC4)c2C3=O)c1	-8.7	1.3	-10.1	7.3*	-0.1
COc1cc(/C=C(\C#N)c2nnc(N3CCOCC3)n2-c2ccccc2)ccc1O	-6.3	-2.1	-10.4	0.2	4.6*
COc1ccc(N(CC(=O)N/N=C/c2ccc(N(C)C)cc2)S(=O)(=O)c2ccccc2)cc1	-6.2	-0.7	-3.1	-1.0	4.6*
CC1CCN(C(=O)c2ccc3c(c2NCCO)C(=O)c2ccccc2C3=O)CC1	-0.8	8.0	2.1	0.2	2.5
Nc1[nH]c(C(=O)c2ccccc2)c(-c2ccc3c(c2)OCO3)c1C(=O)NCCc1c[nH]c2ccccc12	.	.	.	.	1.1
N#CC(C#N)=C1C=CC=CN1/C(=C\c1ccccc1Cl)C(=O)c1ccccc1	-7.4	-13.8	-6.6	14.4*	2.5
CC[C@H]1C(c2ccc(F)cc2)=NN(c2ccccc2)[C@@H]1CO	2.2	-1.0	0.6	.	1.4
